Molecules are shown by their SMILES. Where only a bound is given, the exact number is not on record here.

One test addresses T1, recombinant human TDP2 (Homo sapiens, UniProt O95551).
T1 sequence (O95551 1-362): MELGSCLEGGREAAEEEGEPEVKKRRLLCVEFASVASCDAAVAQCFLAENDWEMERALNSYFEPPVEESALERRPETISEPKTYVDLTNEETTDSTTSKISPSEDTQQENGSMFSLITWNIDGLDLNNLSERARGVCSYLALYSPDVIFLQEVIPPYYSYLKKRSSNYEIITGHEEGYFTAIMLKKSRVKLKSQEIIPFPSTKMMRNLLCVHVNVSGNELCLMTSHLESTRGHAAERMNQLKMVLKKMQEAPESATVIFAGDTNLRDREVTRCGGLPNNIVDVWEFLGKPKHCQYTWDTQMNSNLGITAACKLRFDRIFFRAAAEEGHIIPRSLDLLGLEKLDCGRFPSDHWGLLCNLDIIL
Nature of the test: Recombinant TDP2 assay.
Details: not given
It counts as biochemical. In a few lines:
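Human recombinant TDP2 (25 pM) with 1 nM 18-mer 5'-phosphotyrosyl ssDNA, 3'-α32P-cordycepin-labelled. Reaction ran 15 min at room temperature in Tris-HCl pH 7.5, KCl, MgCl2, EDTA, DTT, BSA and Tween 20. Stopped with formamide loading buffer, then 16% denaturing PAGE and phosphorimaging densitometry of product. […] IC50 is 50% enzyme inhibition.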
For `N#Cc1ccc(OCc2noc3c2C(=O)c2cccnc2C3=O)cc1` [Compound 68, 4-((4,9-Dioxo-4,9-dihydroisoxazolo[4,5-g]quinolin-3-yl)methoxy)benzonitrile], the concentration for half-maximal inhibition (IC50) came out at 0.74 ± 0.25 µM.
The same measure, in the same setting: under `O=C(OCCc1ccc([N+](=O)[O-])cc1)c1noc2c1C(=O)c1cccnc1C2=O` [Compound 62, 4-Nitrophenethyl 4,9-dioxo-4,9-dihydroisoxazolo[4,5-g]quinoline-3-carboxylate] stands 11 ± 3.8 µM; under `CCOC(=O)c1c(C)oc2c1C(=O)c1ccc(N(C)C)nc1C2=O` [Compound 30, Ethyl-7-(dimethylamino)-2-methyl-4,9-dioxo-4,9-dihydrofuro[3,2-g]quinoline-3-carboxylate], over 111 µM.
On the same count and under the same terms, under `CCOC(=O)c1c(C)oc2c1C(=O)c1ncc(C)cc1C2=O` [Compound 33, Ethyl-2,7-dimethyl-4,9-dioxo-4,9-dihydrofuro[2,3-g]quinoline-3-carboxylate] stands over 111 µM; under `CCOC(=O)c1c(C)oc2c1C(=O)c1ccncc1C2=O` [Compound 13, Ethyl 2-methyl-4,9-dioxo-4,9-dihydrofuro[3,2-g]isoquinoline-3-carboxylate], over 111 µM; under `O=C(OCCc1ccc(Cl)cc1)c1noc2c1C(=O)c1cccnc1C2=O` [Compound 57, 4-chlorophenethyl 4,9-dioxo-4,9-dihydroisoxazolo[4,5-g]quinoline-3-carboxylate], 9.9 ± 2.2 µM.
The same measure, in the same setting: for `COc1ccc(-c2noc3c2C(=O)c2cccnc2C3=O)cc1OC` [Compound 70, 3-(3,4-Dimethoxyphenyl)isoxazolo[4,5-g]quinoline-4,9-dione] the value was 0.46 ± 0.15 µM; for `O=C(OCC(F)(F)F)c1noc2c1C(=O)c1cccnc1C2=O` [Compound 59, 2,2,2-Trifluoroethyl 4,9-dioxo-4,9-dihydroisoxazolo[4,5-g]quinoline-3-carboxylate], 14 ± 2.9 µM.
For the compound `CCOC(=O)c1noc2c1C(=O)c1ccncc1C2=O` [Compound 51, Ethyl 4,9-dioxo-4,9-dihydroisoxazolo[4,5-g]isoquinoline-3-carboxylate], the half-inhibitory concentration (IC50) was determined as 12 ± 2.4 µM.
Same read-out and setting: under `CCOC(=O)c1c(C)oc2c1C(=O)c1nc(N(C)C)ccc1C2=O` [Compound 23, Ethyl-6-(dimethylamino)-2-methyl-4,9-dioxo-4,9-dihydrofuro[2,3-g]quinoline-3-carboxylate] stands 37 ± 7 µM; under `CCOC(=O)c1c(C(Br)Br)oc2c1C(=O)c1ncccc1C2=O` [Compound 44, Ethyl 2-(dibromomethyl)-4,9-dioxo-4,9-dihydrofuro[2,3-g]quinoline-3-carboxylate], 27 ± 2.5 µM.
On to `CCOC(=O)c1c(C)oc2c1C(=O)c1nc3ccccc3cc1C2=O` [Compound 16, Ethyl 2-methyl-4,11-dioxo-4,11-dihydrofuro[2,3-b]acridine-3-carboxylate], for which the IC50 is over 111 µM.

Still in this test, the particulars now being: read-out: TDP2 inhibitory activity IC50; mean ± SD from at least three independent experiments; recombinant TDP2.
In the case of `O=C(OCCOC12CC3CC(CC(C3)C1)C2)c1noc2c1C(=O)c1cccnc1C2=O` [Compound 63, 2-(((3 s,5s,7s)-Adamantan-1-yl)oxy)ethyl 4,9-dioxo-4,9-dihydroisoxazolo[4,5-g]quinoline-3-carboxylate], the concentration for half-maximal inhibition (IC50) was found to be 20 ± 0.18 µM.

These data come from publication PMC9893515 (Bioorganic chemistry, 2021).
